From the M2OR odorant receptor database

How the values were obtained:
Conditions in all cases: stereoisomer not certain
UniProt L7N0P5 = biological target: T1, UniProt L7N0P5
T1 sequence (whole entry): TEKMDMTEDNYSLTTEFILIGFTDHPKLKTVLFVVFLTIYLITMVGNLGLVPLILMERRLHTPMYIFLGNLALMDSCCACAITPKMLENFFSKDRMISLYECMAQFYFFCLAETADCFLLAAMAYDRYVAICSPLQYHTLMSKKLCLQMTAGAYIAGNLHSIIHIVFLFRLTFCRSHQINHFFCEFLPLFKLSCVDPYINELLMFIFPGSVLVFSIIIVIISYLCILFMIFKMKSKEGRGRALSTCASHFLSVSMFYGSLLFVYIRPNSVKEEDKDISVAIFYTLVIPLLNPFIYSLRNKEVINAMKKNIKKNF
Method in brief: (§1)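 Each entry records the cell line, G-protein, co-transfected protein and tags used. Methods varied with the source, often transient luciferase assays in mammalian cell lines. A receptor–molecule pair is called responsive (active) if the original authors judged its signal statistically different from baseline and non-responsive (inactive) otherwise.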

UniProt Q7TRM0 = biological target: T2, UniProt Q7TRM0
T2 sequence (whole entry): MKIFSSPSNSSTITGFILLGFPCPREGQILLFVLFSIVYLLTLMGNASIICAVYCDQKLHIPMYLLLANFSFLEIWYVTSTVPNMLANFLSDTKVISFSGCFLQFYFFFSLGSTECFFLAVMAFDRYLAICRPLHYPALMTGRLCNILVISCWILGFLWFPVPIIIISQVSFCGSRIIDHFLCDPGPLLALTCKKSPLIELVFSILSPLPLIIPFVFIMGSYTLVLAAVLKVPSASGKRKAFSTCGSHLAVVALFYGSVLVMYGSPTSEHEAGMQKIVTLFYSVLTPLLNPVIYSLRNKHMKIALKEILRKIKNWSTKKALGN
Method in brief: as §1

UniProt Q7TRN9 = biological target: T3, UniProt Q7TRN9
T3 sequence (whole entry): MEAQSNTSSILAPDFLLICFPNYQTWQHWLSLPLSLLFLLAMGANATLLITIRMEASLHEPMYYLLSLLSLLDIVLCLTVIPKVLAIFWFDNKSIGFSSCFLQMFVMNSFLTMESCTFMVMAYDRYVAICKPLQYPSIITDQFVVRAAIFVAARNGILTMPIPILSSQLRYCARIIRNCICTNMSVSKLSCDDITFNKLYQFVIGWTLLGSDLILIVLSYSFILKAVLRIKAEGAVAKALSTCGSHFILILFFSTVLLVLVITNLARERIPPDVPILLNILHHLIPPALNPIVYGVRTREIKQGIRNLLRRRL
Method in brief: as §1

UniProt L7MU75 = biological target: T4, UniProt L7MU75
T4 sequence (whole entry): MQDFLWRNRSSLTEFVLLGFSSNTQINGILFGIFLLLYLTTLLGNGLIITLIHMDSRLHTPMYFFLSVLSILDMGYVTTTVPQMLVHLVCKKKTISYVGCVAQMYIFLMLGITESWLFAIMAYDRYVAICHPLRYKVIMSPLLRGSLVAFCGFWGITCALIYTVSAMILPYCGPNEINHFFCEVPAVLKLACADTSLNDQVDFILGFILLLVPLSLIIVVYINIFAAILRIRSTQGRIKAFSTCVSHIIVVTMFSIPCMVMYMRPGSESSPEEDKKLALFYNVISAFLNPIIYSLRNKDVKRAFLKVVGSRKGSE
Method in brief: as §1

UniProt L7N210 = biological target: T5, UniProt L7N210
T5 sequence (whole entry): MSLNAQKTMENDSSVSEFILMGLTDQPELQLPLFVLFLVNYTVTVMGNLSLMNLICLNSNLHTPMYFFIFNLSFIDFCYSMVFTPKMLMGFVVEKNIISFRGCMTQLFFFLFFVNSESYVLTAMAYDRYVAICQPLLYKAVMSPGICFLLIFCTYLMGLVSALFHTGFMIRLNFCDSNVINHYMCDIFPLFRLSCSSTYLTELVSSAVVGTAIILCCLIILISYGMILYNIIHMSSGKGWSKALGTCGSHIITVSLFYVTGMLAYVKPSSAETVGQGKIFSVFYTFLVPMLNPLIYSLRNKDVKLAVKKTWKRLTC
Method in brief: as §1

UniProt Q3KPB0 = biological target: T6, UniProt Q3KPB0
T6 sequence (whole entry): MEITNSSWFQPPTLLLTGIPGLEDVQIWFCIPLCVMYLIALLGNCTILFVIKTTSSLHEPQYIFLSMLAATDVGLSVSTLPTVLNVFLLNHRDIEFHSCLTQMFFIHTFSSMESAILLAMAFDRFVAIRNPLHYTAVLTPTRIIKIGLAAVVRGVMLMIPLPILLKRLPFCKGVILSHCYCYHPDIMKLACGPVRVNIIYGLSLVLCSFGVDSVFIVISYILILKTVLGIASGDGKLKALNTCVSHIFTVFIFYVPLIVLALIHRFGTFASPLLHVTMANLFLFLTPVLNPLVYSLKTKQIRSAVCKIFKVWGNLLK
Method in brief: as §1

UniProt Q3U0P3 = biological target: T7, UniProt Q3U0P3
T7 sequence (whole entry): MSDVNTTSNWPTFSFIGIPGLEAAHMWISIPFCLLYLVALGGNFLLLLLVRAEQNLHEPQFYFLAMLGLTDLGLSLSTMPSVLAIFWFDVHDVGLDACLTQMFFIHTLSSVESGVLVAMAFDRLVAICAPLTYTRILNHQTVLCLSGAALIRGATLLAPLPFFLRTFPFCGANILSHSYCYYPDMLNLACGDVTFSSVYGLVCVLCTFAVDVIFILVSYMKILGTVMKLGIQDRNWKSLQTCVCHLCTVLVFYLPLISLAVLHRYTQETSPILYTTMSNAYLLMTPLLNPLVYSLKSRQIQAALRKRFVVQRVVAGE
Method in brief: as §1

UniProt Q7TQU8 = biological target: T8, UniProt Q7TQU8
T8 sequence (whole entry): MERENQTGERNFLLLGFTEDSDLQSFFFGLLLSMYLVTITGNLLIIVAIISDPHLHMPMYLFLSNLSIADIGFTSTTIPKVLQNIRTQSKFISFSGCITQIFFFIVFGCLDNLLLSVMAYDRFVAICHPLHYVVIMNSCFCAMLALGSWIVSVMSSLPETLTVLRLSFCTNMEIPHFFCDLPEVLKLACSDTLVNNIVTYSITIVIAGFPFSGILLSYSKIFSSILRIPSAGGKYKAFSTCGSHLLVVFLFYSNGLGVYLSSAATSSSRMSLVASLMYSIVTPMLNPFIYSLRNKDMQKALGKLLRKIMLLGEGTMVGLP
Method in brief: as §1

UniProt Q7TR79 = biological target: T9, UniProt Q7TR79
T9 sequence (whole entry): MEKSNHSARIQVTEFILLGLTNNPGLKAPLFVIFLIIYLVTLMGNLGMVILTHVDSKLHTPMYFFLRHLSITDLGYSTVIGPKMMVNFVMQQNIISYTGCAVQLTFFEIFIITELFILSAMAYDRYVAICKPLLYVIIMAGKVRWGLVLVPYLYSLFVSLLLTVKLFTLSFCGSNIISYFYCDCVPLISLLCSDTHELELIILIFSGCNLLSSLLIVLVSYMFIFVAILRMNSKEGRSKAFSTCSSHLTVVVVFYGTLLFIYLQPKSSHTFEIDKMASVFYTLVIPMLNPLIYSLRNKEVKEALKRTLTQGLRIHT
Method in brief: as §1

UniProt Q7TQV4 = biological target: T10, UniProt Q7TQV4
T10 sequence (whole entry): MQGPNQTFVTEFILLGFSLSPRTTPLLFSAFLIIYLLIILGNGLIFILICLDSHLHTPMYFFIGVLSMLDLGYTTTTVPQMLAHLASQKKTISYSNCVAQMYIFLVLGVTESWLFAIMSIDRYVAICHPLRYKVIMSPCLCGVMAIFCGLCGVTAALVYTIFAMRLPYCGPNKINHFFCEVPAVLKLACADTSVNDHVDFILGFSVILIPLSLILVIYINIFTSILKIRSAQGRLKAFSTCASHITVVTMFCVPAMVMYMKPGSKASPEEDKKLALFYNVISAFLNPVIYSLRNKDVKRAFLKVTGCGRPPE
Method in brief: as §1

UniProt Q7TR71 = biological target: T11, UniProt Q7TR71
T11 sequence (whole entry): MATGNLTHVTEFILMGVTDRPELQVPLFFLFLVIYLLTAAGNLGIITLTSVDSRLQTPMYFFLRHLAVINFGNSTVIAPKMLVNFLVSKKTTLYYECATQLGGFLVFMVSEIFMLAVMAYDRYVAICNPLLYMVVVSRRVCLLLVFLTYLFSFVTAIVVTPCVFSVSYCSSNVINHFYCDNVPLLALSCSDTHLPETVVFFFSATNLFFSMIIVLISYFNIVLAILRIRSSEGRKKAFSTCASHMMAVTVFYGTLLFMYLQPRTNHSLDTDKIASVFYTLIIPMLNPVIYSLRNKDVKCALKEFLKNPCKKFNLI
Method in brief: as §1

UniProt Q7TRA3 = biological target: T12, UniProt Q7TRA3
T12 sequence (whole entry): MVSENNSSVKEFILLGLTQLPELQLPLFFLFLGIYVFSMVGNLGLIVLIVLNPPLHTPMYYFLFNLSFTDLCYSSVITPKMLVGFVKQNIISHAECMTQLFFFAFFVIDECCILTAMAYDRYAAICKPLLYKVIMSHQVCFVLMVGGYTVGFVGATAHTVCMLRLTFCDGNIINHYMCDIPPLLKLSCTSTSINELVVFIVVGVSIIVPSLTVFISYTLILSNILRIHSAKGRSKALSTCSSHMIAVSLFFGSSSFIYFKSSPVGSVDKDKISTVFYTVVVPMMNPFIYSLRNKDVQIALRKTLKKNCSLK
Method in brief: as §1

UniProt Q7TRE4 = biological target: T13, UniProt Q7TRE4
T13 sequence (whole entry): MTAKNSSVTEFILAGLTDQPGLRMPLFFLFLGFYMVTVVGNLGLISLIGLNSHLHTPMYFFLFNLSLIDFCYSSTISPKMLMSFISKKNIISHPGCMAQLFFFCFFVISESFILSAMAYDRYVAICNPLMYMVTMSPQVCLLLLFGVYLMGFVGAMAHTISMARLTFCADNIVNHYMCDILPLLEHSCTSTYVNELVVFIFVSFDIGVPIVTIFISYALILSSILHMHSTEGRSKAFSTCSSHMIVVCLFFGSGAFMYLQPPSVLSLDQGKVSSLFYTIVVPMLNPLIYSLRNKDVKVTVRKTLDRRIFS
Method in brief: as §1

Measured: odorant receptor agonist call

CC1CCc2nccnc21 (centres undefined)
active: UniProt L7N0P5

O=C([O-])CCCCC(=O)[O-].[H+].[H+]
inactive: UniProt Q7TRM0 | UniProt Q7TRN9

C=Cc1cnccn1
active: UniProt L7N0P5

O=C(O)CCCCCBr
inactive: UniProt L7MU75 | UniProt L7N210 | UniProt Q3KPB0 | UniProt Q3U0P3 | UniProt Q7TQU8 | UniProt Q7TR79 | UniProt Q7TRM0 | UniProt Q7TRN9

CCCO
inactive: UniProt L7MU75 | UniProt L7N210 | UniProt Q3U0P3 | UniProt Q7TQU8 | UniProt Q7TR79

CC(=O)c1nccnc1C
active: UniProt L7N0P5

CCCC(C)=O
inactive: UniProt L7MU75 | UniProt L7N210 | UniProt Q7TQV4 | UniProt Q7TR71 | UniProt Q7TRA3 | UniProt Q7TRE4
